Assay results as given in the RNAGym collection of RNA variant scans (doi:10.1126/science.aae0568).
Fewer inactive variants are shown than the library holds.

B1: tRNA (parent)
chain: GUUCCGUUGGCGUAAUGGUAACGCGUCUCCCUCCUAAGGAGAAGACUGCGGGUUCGAGUCCCGUACGGAACG

Variants of: B1
Test: yeast fitness relative to wild type (ratio to wild type); higher = fitter; tRNA-Arg(CCU), competitive growth, 37 C, YPD
How it was run: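 Variants of the tRNA-Arg(CCU) gene were chemically synthesised with a 3% per-site mutation rate across 69 sites and placed at the native genomic locus in Saccharomyces cerevisiae. Six parallel replicates of the pooled strains were competed in YPD at 37°C for 24 hours, and gene amplicons from the start and end populations were read by 100-nucleotide paired-end sequencing. Darwinian fitness relative to wild type was derived from changes in genotype frequencies. Genotypes required ≥ 100 starting reads, and estimates < 0.5 were set to 0.5.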

Row | Variant | yeast fitness
1 | A43U C46A A69C | 0.734
2 | A42C G58A C62A | ≤ 0.5
3 | A43G C60U C62U A70C | ≤ 0.5
4 | A42U C61U | 0.827
5 | A42G A69C | 0.95
6 | A43G U54C | 0.905
7 | A43C G48A A57C G68U | 0.701
8 | A42U G67C | 0.69
9 | A43G G48C | 0.829
10 | A43U C46A | 0.98
11 | A43U C46G | 0.829
12 | G44A G63C | 0.826
13 | G44A G63A | 0.97
14 | G44C C60G | 0.59
15 | G44C G50C U54G C61G U64C | ≤ 0.5
16 | A43G G58A A65C C66U | ≤ 0.5
17 | A42U G63U | 0.701
18 | A42U G63A | 0.868
19 | A43U G48A U53A | 0.506
20 | G44C C61A | 0.583
21 | A42G C60G C61G | ≤ 0.5
22 | A43G C55U C66G | 0.626
23 | A43U G52C | 0.6
24 | A43U G52A | 0.663

Row | Variant | yeast fitness
25 | A43C A70C | 0.897
26 | A42U C66U | 0.793
27 | A43C C55A | 0.588
28 | A43C C55G | 0.641
29 | A43C C55U | 0.721
30 | A43U C60G C66U | 0.534
31 | A43C U47A G58C | 0.689
32 | A43G U59C | 0.863
33 | A43G U59G | 0.842
34 | A42U A45U C49G U53A | ≤ 0.5
35 | G44C G63C | 0.623
36 | A43G U53G C55A G56C A57G G58A U59G C60U A65C | ≤ 0.5
37 | A42G G51U A70C | ≤ 0.5
38 | A43G U64A A69U | 0.648
39 | A43U G48A C62A C66G | 0.533
40 | A43G C46U | 0.92
41 | A43G G44A G56C C62U | ≤ 0.5
42 | A42C G68U | 0.873
43 | A42C G68A | 0.898
44 | A43G G67C | 0.872
45 | G44A A45G G51C C66U A69C | 0.576
46 | A42U U54A G58C | 0.599
47 | A43G G58C C62U | 0.537
48 | G44C G50C A70C | 0.573

Row | Variant | yeast fitness
49 | A42G G68C A69G | 0.563
50 | A42G U59A | 0.939
51 | A42G U59C | 0.714
52 | A42U A57C A65U | 0.589
53 | A43C G52C C55U A69C | ≤ 0.5
54 | G44C G67C | 0.823
55 | A42U A43G | 0.88
56 | A43U G58C | 0.892
57 | A43C C55U C66G | ≤ 0.5
58 | A43C A45G G48A G58A A65U | ≤ 0.5
59 | A43C A45U C49G C61U | ≤ 0.5
60 | G44C G56A C66U | 0.634
61 | A43C C46A G67A | 0.538
62 | G44C A69G | 1.04
63 | A42U C46U A69C | 0.9
64 | A43U G67C | 0.778
65 | A43U G67A | 0.79
66 | A43U G67U | 0.87
67 | A42U A45U C60U A65C | ≤ 0.5
68 | A42U C46G G52C C62A | ≤ 0.5
69 | A43G G56C A69U | 0.683
70 | A42C U47C A69U | 0.821
71 | A42U G50A C60G | 0.614
72 | G44A A45C C49U C61G | ≤ 0.5

Row | Variant | yeast fitness
73 | A43U U47A | 0.799
74 | A43U A65U C66A | ≤ 0.5
75 | A42C G63C A69C | ≤ 0.5
76 | A43G A69C | 0.935
77 | G44C G68A | 0.937
78 | A42C U54A G67C A69U | 0.571
79 | G44A A57U | 0.635
80 | G44A G51C | 0.572
81 | A42G G48A G51C | ≤ 0.5
82 | A42U A69G | 1.11
83 | A42U A69C | 0.959
84 | A43G G48C C55G | 0.597
85 | A42G U54G | 0.562
86 | A43U A69U | 0.904
87 | A42U G63A G68C A69C | ≤ 0.5
88 | A42G C61U G63C | ≤ 0.5
89 | A42G C62U A69C | 0.696
90 | A43G U47C | 1.04
91 | A43G U47A | 0.88
92 | A43C G52A A69U | 0.508
93 | A43C C55A A57C | ≤ 0.5
94 | A43C C62A G63A C66G A69G | ≤ 0.5
95 | A42G C49G | 0.767
96 | A42G C49A | 0.782

Row | Variant | yeast fitness
97 | A42U G50C U53A | ≤ 0.5
98 | G44A C55U G63A | ≤ 0.5
99 | A43U C55U | 0.768
100 | A43U C55A | 0.613
101 | A43C C62U A65U | 0.591
102 | A42G C61U | 0.853
103 | A42G C61A | 0.553
104 | A42G A45G U47C G51C | ≤ 0.5
105 | A42U A45G | 0.918
106 | A42U A45U | 1.09
107 | G44C C66U | 0.692
108 | A43G G50A G68U | ≤ 0.5
109 | A42G G58C A70U | 0.748
110 | A42U | 0.978
111 | A42G | 0.934
112 | A43U C60G | 0.655
113 | A42C U47G | 0.607
114 | G44C G56C | 0.58
115 | G44A C55U A69C | 0.585
116 | A43G A57C | 0.525
117 | G44C C62U | 0.902
118 | A43U G68C | 0.815
119 | A43U G68A | 0.669
120 | A42U A43C C49G A65C | ≤ 0.5

Row | Variant | yeast fitness
121 | A42G G44C | 0.906
122 | A42U C55U C66U | ≤ 0.5
123 | A43G C49U | 0.9
124 | A42U U59C U64A | ≤ 0.5
125 | A42G C49G U54C G63C | 0.524
126 | A43C G50A G67A | ≤ 0.5
127 | A43U A45G | 0.852
128 | A42U A43G G48C U53A A65U A70C | ≤ 0.5
129 | A43U G50A A57G | ≤ 0.5
130 | A42G G51A C60U G63A | ≤ 0.5
131 | A43G U53C | 0.84
132 | A42U G44C A65C | ≤ 0.5
133 | A42G A57U | 0.714
134 | A42G A57G | 0.768
135 | A42G A70U | 0.941
136 | A43C G63C | 0.692
137 | A43C G63A | 0.929
138 | A43U G48A C61G | ≤ 0.5
139 | A42U G51C C62U C66U | 0.708
140 | G44A A45U | 0.885
141 | A43G C49U U54C | 0.522
142 | A43C A57C A69U | ≤ 0.5
143 | A43G A65C | 0.79
144 | A43G U47A C55A | ≤ 0.5

Row | Variant | yeast fitness
145 | A43G A45G C55U G68A | ≤ 0.5
146 | A43C C62U | 0.93
147 | G44C A45G G67A | 0.695
148 | A42U A43U A57G | 0.534
149 | A42G C55G | 0.669
150 | A43U A57C | 0.726
151 | A42G G44C C49U A57C | ≤ 0.5
152 | A42G G56A | 0.87
153 | G44A C49G | 0.714
154 | G44A U54C G56C | ≤ 0.5
155 | A43G U59C A70C | 0.658
156 | G44A C55U U64A A69C | ≤ 0.5
157 | A42U C61U A70C | 0.709
158 | A42C G67A | 0.833
159 | A42U A57C | 0.681
160 | A42U A57G | 0.905
161 | A42U G48A | 0.895
162 | A43G G51C | 0.56
163 | A42C U47C G63A | 0.692
164 | A42G G44C U59A | 0.537
165 | A43G G63A | 0.745
166 | A43C G48C | 0.933
167 | A43G G58U | 0.707
